This is an account of results in ChEMBL document CHEMBL1155805 (J Med Chem, 2008).

One may read the EC50 as the concentration that produces a half-maximal response. In general, Emax refers to the greatest response seen or fitted, relative to the assay's reference. A word on the Ki: it is a dissociation constant, usually derived from enzyme kinetics or from competition with a known ligand.

A value given as a limit tells only on which side of the number the result lay.

The target of test [1] is T1, 5-hydroxytryptamine receptor 1A (Rattus norvegicus, UniProt P19327).
T1 sequence (P19327 whole entry): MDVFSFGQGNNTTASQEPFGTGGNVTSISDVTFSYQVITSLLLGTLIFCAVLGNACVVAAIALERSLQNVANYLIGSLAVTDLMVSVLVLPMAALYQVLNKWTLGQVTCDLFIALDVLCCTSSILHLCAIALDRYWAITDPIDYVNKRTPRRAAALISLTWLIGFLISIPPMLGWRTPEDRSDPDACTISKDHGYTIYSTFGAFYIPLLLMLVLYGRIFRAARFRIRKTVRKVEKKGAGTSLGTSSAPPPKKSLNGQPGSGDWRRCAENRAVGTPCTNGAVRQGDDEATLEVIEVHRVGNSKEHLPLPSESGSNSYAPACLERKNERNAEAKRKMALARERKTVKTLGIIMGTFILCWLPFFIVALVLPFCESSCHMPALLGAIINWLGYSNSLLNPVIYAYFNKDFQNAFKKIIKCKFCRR
Put plainly: Agonist activity at 5HT1A receptor in CRL:CD(SD)BR-COBS rat hippocampus assessed as increase in [35S]GTPgammaS binding. It counts as functional, tissue-based. Put shortly: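 Rat hippocampal membranes (200 µg protein/sample), washed in 50 mM Tris·HCl and resuspended in pH 7.7 Tris with 10 µM pargyline and 4 mM CaCl2. Graded drug concentrations were applied, with 20 min preincubation at 37 °C, then 45 min at 37 °C with 0.1 nM [35S]GTPγS. Nonspecific binding was set with 10 µM GTPγS, followed by GF/B filtration. Mean ± SD, three experiments.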
A general note: GTPγS resists hydrolysis and so accumulates on activated G proteins.

The target in test [2] is T2, 5-hydroxytryptamine receptor 1A (Rattus norvegicus) (UniProt P19327).
T2 sequence (whole entry): T1 sequence (P19327 whole entry)
Description: Agonist activity at 5HT1A receptor in CRL:CD(SD)BR-COBS rat hippocampus assessed as increase in [35S]GTPgammaS binding relative to 5-hydroxytryptamine. The format is functional, tissue-based. Put shortly: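 Rat hippocampal membranes (200 µg protein/sample), washed in 50 mM Tris·HCl and resuspended in pH 7.7 Tris with 10 µM pargyline and 4 mM CaCl2. Graded drug concentrations were applied, with 20 min preincubation at 37 °C, then 45 min at 37 °C with 0.1 nM [35S]GTPγS. Nonspecific binding was set with 10 µM GTPγS, followed by GF/B filtration. EC50 and Emax (vs 5-HT) came from curve fitting. Mean ± SD, three experiments.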

Test [3] in a line: Displacement of [3H]prazosin from adrenergic receptor alpha1 in CRL:CD(SD)BR-COBS rat brain cortex. The essentials: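 Cortical membranes were washed (50000g, 10 min at 37 °C) and suspended in 50 mM Tris·HCl pH 7.7 with 10 µM pargyline and 0.1% ascorbic acid. Incubation used 0.2 nM [3H]prazosin for 30 min at 25 °C. Nonspecific binding was defined with 3 µM phentolamine. Filtration was used. Ki is the mean ± SD of three experiments.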

Test [4] has as its target D(2) dopamine receptor (Rattus norvegicus, UniProt P61169). Put plainly: Displacement of [3H]spiperone from dopamine D2 receptor in CRL:CD(SD)BR-COBS rat brain striatum. In general terms: In a radioligand displacement assay an active substance lowers the binding of a labelled ligand.
The target in test [5] is T1, 5-hydroxytryptamine receptor 1A. Description: Displacement of [3H]8-OH-DPAT from 5HT1A receptor in CRL:CD(SD)BR-COBS rat hippocampus. It counts as tissue-based. The essentials:
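Rat hippocampus homogenized in 50 mM Tris·HCl pH 7.4, spun at 50000g, warmed 10 min at 37 °C, washed, then resuspended in 50 mM Tris·HCl pH 7.7 with 10 µM pargyline and 4 mM CaCl2. Incubation used 1 nM [3H]8-OH-DPAT for 30 min at 25 °C. Nonspecific binding was defined with 10 µM 5-HT. Separation was by filtration. Ki is the mean ± SD of three experiments.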

Test [6] is filed under the species Rattus norvegicus. Put plainly: Ratio of Ki for adrenergic receptor alpha1 to Ki for 5HT1A receptor in CRL:CD(SD)BR-COBS rat brain.
In test [7] the target is 5-hydroxytryptamine receptor 2A (Rattus norvegicus, UniProt P14842). Put plainly: Displacement of [3H]ketanserin from 5HT2A receptor in CRL:CD(SD)BR-COBS rat brain cortex. Put shortly: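 Cortex homogenate was washed, including 10 min at 37 °C, and resuspended in 50 mM Tris·HCl pH 7.7. Incubation used 0.35 nM [3H]ketanserin for 15 min at 37 °C. Nonspecific binding was defined with 1 µM methysergide. Filtration was used. Ki is the mean ± SD of three experiments.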

The target in test [8] is D(1A) dopamine receptor (Rattus norvegicus, UniProt P18901). Put plainly: Displacement of [3H]SCH23390 from dopamine D1 receptor in CRL:CD(SD)BR-COBS rat brain striatum. Put shortly: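 Striatal membranes were washed (50000g spins, 10 min at 37 °C), then held in 50 mM Tris·HCl pH 7.4 with 10 µM pargyline, 120 mM NaCl, 5 mM KCl, 2 mM CaCl2, 1 mM MgCl2 and 0.1% ascorbic acid. Incubation used 0.4 nM [3H]SCH23390 for 15 min at 25 °C. Nonspecific binding was defined with 10 µM (-)-cis-flupentixol. Filtration was used. Ki is the mean ± SD of three experiments.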

The target of test [9] is T1, 5-hydroxytryptamine receptor 1A. Description: Antagonist activity at 5HT1A receptor in CRL:CD(SD)BR-COBS rat hippocampus assessed as inhibition of 5-hydroxytryptamine-induced increase in [35S]GTPgammaS binding. The format is functional, tissue-based. The essentials: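 Hippocampal membranes (rat, 200 µg protein/sample) were prepared as for 5-HT1A binding. Antagonists were tested at several concentrations with 10 µM 5-HT: 20 min preincubation at 37 °C, then 45 min at 37 °C with 0.1 nM [35S]GTPγS. Nonspecific binding was set with 10 µM GTPγS, followed by filtration. IC50 was fitted and converted to Ki by Cheng–Prusoff. Mean ± SD of three experiments.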

Chain of D(1A) dopamine receptor (P18901 whole entry): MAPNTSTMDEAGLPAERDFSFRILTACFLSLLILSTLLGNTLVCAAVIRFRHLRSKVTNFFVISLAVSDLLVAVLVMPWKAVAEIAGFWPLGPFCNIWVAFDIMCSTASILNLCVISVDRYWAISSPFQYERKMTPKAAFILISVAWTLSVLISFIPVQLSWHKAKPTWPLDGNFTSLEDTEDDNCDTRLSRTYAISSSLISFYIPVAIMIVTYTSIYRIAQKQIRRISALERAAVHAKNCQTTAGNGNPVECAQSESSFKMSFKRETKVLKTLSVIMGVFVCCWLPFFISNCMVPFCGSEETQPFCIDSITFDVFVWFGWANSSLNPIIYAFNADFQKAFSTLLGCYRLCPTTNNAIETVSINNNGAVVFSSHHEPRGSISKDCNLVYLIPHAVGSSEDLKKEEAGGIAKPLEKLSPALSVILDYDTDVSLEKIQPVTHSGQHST
Chain of 5-hydroxytryptamine receptor 2A (P14842 whole entry): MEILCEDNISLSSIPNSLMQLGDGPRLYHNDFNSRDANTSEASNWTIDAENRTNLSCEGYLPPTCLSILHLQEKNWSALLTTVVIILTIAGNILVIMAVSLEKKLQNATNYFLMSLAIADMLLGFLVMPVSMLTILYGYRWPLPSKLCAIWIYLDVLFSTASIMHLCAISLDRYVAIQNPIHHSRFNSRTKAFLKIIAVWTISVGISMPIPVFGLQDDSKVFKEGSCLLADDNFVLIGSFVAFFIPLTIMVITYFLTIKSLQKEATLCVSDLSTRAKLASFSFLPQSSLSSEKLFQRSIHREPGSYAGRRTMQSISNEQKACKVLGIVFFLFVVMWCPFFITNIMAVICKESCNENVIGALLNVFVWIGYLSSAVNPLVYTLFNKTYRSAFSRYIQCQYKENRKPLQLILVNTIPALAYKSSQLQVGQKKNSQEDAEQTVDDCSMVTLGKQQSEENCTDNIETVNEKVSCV
Chain of D(2) dopamine receptor (P61169 whole entry): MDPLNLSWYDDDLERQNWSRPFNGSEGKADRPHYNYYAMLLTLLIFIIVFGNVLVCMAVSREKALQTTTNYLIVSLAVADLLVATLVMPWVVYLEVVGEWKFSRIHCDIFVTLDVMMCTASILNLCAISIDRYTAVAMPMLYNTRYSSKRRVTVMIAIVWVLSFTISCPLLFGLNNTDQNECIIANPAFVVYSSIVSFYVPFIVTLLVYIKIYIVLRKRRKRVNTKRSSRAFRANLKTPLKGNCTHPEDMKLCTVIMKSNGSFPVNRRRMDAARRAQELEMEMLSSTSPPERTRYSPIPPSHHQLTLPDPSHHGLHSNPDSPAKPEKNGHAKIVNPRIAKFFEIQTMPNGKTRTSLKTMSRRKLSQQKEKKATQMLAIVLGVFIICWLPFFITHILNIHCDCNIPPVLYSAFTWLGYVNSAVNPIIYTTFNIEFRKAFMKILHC

Take `CCC1=CC2C(=O)N(N)C(SCCCN3CCN(c4ncccn4)CC3)=NC2S1` (stereo unspecified): in test [1], the 50% effective concentration (EC50) was 1210 nM. Besides, in [2], the maximal effect (Emax) was 38%.

Regarding `c1ccc(N2CCN(CCCSc3nc4ccccc4o3)CC2)nc1`, the Ki in test [3] is 98 nM; in test [4] it was 429 nM; in test [5] it was 1.6 nM; in [7] it was 174 nM; in test [8] it was over 10000 nM. Also, the Ratio Ki in test [6] was 61.

Regarding `COc1ccccc1N1CCN(CCSc2nc3ccccc3[nH]2)CC1`, the Ki was 240 nM in test [3] and 33.1 nM in test [5]. Also, in test [6], the Ratio Ki stood at 7.25.

For the compound `c1cnc(N2CCN(CCCSc3nc4ccccc4s3)CC2)nc1`, the Ki in test [3] was 328 nM; in test [4] it was 532 nM; in test [5], 2.5 nM; in test [7] it was 183 nM; in [8] it was over 10000 nM. In addition, the Ratio Ki in test [6] came to 131.

Consider `NCCc1c[nH]c2ccc(O)cc12`, for which the Emax in test [2] was 100%.

Regarding `COc1ccccc1N1CCN(CCSc2nc3ccccc3o2)CC1`, the inhibition constant Ki in test [3] was 276 nM; in test [5], 67.2 nM. In addition, in test [6], the Ratio Ki was 4.11.

On to `c1cnc(N2CCN(CCCSc3nc4ccccc4o3)CC2)nc1`, for which the results for the inhibition constant Ki in [3] and in test [5] were 1650 nM and 14.9 nM, respectively. Also, in test [6], the Ratio Ki came to 111.

In test [3], `O=C1c2ccccc2S(=O)(=O)N1CCCCN1CCN(c2ncccn2)CC1` [IPSAPIRONE] had an inhibition constant Ki of 200 nM. Besides, the Ratio Ki in [6] was determined as 36.

For `CCc1cc2c(=O)n(N)c(SCCCN3CCN(c4ccccc4OC)CC3)nc2s1`, the inhibition constant (Ki) in test [9] stood at 7.4 nM.

On to `O=[N+]([O-])c1ccccc1N1CCN(CCSc2nc3ccccc3s2)CC1`, for which the values for the Ki in test [3] and in test [5] were over 10000 nM and 1700 nM, respectively. Further, in test [6], the Ratio Ki was over 5.87.

Consider `O=[N+]([O-])c1ccccc1N1CCN(CCSc2nc3ccccc3o2)CC1`, for which the inhibitory constant (Ki) in test [3] stood at 1920 nM; in test [5], 326 nM. The Ratio Ki in test [6] was determined as 5.87.

Take `O=[N+]([O-])c1ccccc1N1CCN(CCSc2nc3ccccc3[nH]2)CC1`: the Ki came to 457 nM in [3] and 95.2 nM in test [5]. Moreover, the Ratio Ki in test [6] worked out at 4.8.

On to `c1ccc(N2CCN(CCCSc3nc4ccccc4s3)CC2)nc1`, for which, in test [1], the EC50 came to 204 nM. Also, the Ki came to 77.7 nM in test [3]; 462 nM in test [4]; 0.78 nM in test [5]; 78.8 nM in test [7]; 5630 nM in [8]. Besides, the Ratio Ki in test [6] came to 100. The Emax in test [2] turned out to be 33%.

With `COc1ccccc1N1CCN(CCCSc2nc3ccccc3[nH]2)CC1`, the Ki turned out to be 25.9 nM in test [3] and 1 nM in test [5]. Further, the Ratio Ki in [6] came out at 26.

As for `COc1ccccc1N1CCN(CCCCCCSc2nc3ccccc3s2)CC1`, the figures for the inhibition constant Ki in [3] and in test [5] were 46 nM and 1.3 nM, respectively. In addition, in test [6], the Ratio Ki amounted to 53.

With `O=[N+]([O-])c1ccccc1N1CCN(CCCSc2nc3ccccc3s2)CC1`, the Ki in [3] worked out at 249 nM; in [5], 9.6 nM. Also, the Ratio Ki in test [6] turned out to be 26.

As for `COc1ccccc1N1CCN(CCCSc2nc3ccccc3n2C)CC1`, the inhibition constant Ki came out at 20 nM in [3] and 0.27 nM in test [5]. In addition, the Ratio Ki in test [6] was found to be 74.

Take `COc1ccccc1N1CCN(CCSc2nc3ccccc3s2)CC1`: the inhibition constant (Ki) stood at 207 nM in test [3] and 31.2 nM in test [5]. The Ratio Ki in test [6] stood at 6.63.

As to `COc1ccccc1N1CCN(CCCSc2nc3ccccc3s2)CC1`, the Ki in test [9] is 1.7 nM; in [3], 33.2 nM; in [4] it was 25.8 nM; in test [5], 0.29 nM; in test [7], 96.1 nM; in [8] it was 1280 nM. Further, in test [6], the Ratio Ki was 114.

Turning to `COc1ccccc1N1CCN(CCCSc2nc3ccccc3o2)CC1`, the inhibitory constant (Ki) in test [3] amounted to 21.5 nM; in [5], 0.55 nM. In test [6], the Ratio Ki was 39.

Consider `O=[N+]([O-])c1ccccc1N1CCN(CCCSc2nc3ccccc3o2)CC1`, for which the inhibition constant Ki in [3] was 127 nM; in test [5], 14.1 nM. Besides, the Ratio Ki in test [6] came out at 9.

For the compound `COc1ccccc1N1CCN(CCCSc2nc3cc(Cl)ccc3s2)CC1`, the inhibition constant Ki in test [3] came out at 21.9 nM; in test [5] it was 1 nM. Further, in test [6], the Ratio Ki was determined as 22.

As for `COc1ccccc1N1CCN(CCCCCCSc2nc3ccccc3o2)CC1`, the inhibition constant Ki in [9] stood at 1.3 nM; in [3], 52.5 nM; in [4], 46.6 nM; in test [5], 0.52 nM; in test [7] it was 207 nM; in [8] it was 922 nM. Further, the Ratio Ki in test [6] came out at 101.

`COc1ccccc1N1CCN(CCCCSc2nc3ccccc3s2)CC1`: the Ki in [3] turned out to be 16.6 nM; in [4], 58.3 nM; in test [5] it was 0.27 nM; in [7], 106 nM; in [8], 2000 nM. Besides, the Ratio Ki in test [6] came to 61.

`COc1ccccc1N1CCN(CCCCSc2nc3ccccc3o2)CC1`: the Ki was determined as 6.6 nM in [9]; 78 nM in test [3]; 37.3 nM in test [4]; 0.094 nM in test [5]; 298 nM in test [7]; 1600 nM in [8]. The Ratio Ki in test [6] is 830.

As to `COc1ccccc1N1CCN(CCCSc2nc3cc(Cl)ccc3o2)CC1`, the Ki was determined as 46.7 nM in [3] and 0.88 nM in test [5]. Besides, the Ratio Ki in [6] came out at 53.

Turning to `O=[N+]([O-])c1ccccc1N1CCN(CCCSc2nc3ccccc3[nH]2)CC1`, the inhibitory constant (Ki) was 77.4 nM in test [3] and 16.6 nM in test [5]. Also, in test [6], the Ratio Ki was found to be 4.66.
